Results: publication PMC9382226 (Inorganic chemistry, 2022)
“Also recorded” adds a separate entry of the source.

How the values were obtained:
[1] = Aqueous solubility of the complexes; format: physicochemical; details: in words
mice = assay: Ex vivo biodistribution of uranium in mice by ICP-MS; details: for stability of the uranium complex in vivo: biodistribution, label is the ligand of the complex; for uranium uptake in bone (tibia) / clearance from blood / uranium in soft organs (lung, liver, kidney, spleen): 4 mg/kg intravenous injection, ICP-MS; for uranium uptake in bone (tibia): 30 min, 2 h and 24 h
[2] = Ligand protonation constants by potentiometric titration; format: physicochemical; details: 25 °C, I = 0.1 M KCl
[3] = format: binding; details: [UO2^2+]tot = 10^−6 M, [L]tot = 10^−5 M, 25 °C, I = 0.1 M KCl
[4] = format: binding; details: for k2 (pH 7.4), second-order rate constant for complexation of UO2^2+: TRIS buffer pH 7.4, 25 °C; for k2 (pH 5), second-order rate constant for complexation of UO2^2+: aqueous citrate buffer pH 5, 25 °C
[5] = Ligand protonation constants by semi-batch spectrophotometric titration; format: physicochemical; details: 25 °C, I = 0.1 M KCl
Procedure, shortened: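 Semi-batch spectrophotometric titration of test ligands (those not titrated potentiometrically) at 25 °C, ionic strength 0.1 M with KCl as supporting electrolyte; protonation constants fitted from the titration data; uncertainty given as standard deviation of the last digit.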

[6] = Initial pH potentiometric experiments with UO2^2+; format: binding; details: lowest electrode-calibrated pH value of 2.4
[7] = Kinetic stability challenge with hydroxyapatite; format: physicochemical; details: 2000 equiv. HAP, 0.1 M TRIS, 37 °C, arsenazo III indicator

| SMILES | pUO2 (pH 7.4) = −log[UO2^2+]free [3] | k2 (pH 7.4), second-order rate constant for complexation of UO2^2+ [4] | k2 (pH 5), second-order rate constant for complexation of UO2^2+ [4] | stability of the uranium complex in vivo (mice) | uranium uptake in bone (tibia) (mice) | clearance from blood (mice) | uranium in soft organs (lung, liver, kidney, spleen) (mice) | also measured |
| --- | --- | --- | --- | --- | --- | --- | --- | --- |
| [O-]c1cccc2ccc(CNC3CCCCC3NCc3ccc4cccc([O-])c4n3)nc12.[O]=[U+2]=[O] (stereo not drawn) [[UO2(CHXhox)]] |  |  |  |  |  |  |  | aqueous solubility [1]: low solubility in water; also recorded: poor aqueous solubility; lethality upon injection (mice; intravenous injection): precipitation in the circulatory system upon injection causing lethality |
| O=C(O)c1cccc(CNC2CCCCC2NCc2cccc(C(=O)O)n2)n1 (stereo not drawn) [H2CHXdedpa] | 17.72 | 1190 ± 150 M^−1 s^−1 | 1320 ± 140 M^−1 s^−1 | stable in vivo |  |  |  | pKa1 [2]: 9.39(2); pKa2 [2]: 6.43(6); pKa3 [2]: 3.15(6); pKa4 [2]: 2.40(8) |
| [O-]c1cccc2ccc(CNCCNCc3ccc4cccc([O-])c4n3)nc12.[O]=[U+2]=[O] [[UO2(hox)]] |  |  |  |  | minimal uptake in the bone | rapidly cleared from the blood | significant accumulation of uranium in the lungs |  |
| Oc1cccc2ccc(CNCCNCc3ccc4cccc(O)c4n3)nc12 [H2hox] | 19.80 | 3420 ± 340 M^−1 s^−1 | 73 ± 5 M^−1 s^−1 | stable in vivo |  |  |  | pKa1 [5]: 11.0(1); pKa2 [5]: 10.10(8); pKa3 [5]: 8.63(5); pKa4 [5]: 6.1(3) |
| O=C(O)c1cccc(CNCCNCc2cccc(C(=O)O)n2)n1 [H2dedpa] | 17.46 | 450 ± 40 M^−1 s^−1 | 420 ± 28 M^−1 s^−1 | stable in vivo |  |  |  | pKa1 [2]: 8.95(3); pKa2 [2]: 6.32(6); pKa3 [2]: 3.15(6); pKa4 [2]: 2.28(7); free UO2^2+ present [6]: < 5% |
| O=C([O-])c1cccc(CNC2CCCCC2NCc2cccc(C(=O)[O-])n2)n1.[O]=[U+2]=[O] (stereo not drawn) [[UO2(CHXdedpa)]] |  |  |  |  | minimal uptake in the bone | rapidly cleared from the blood | low but detectable values of uranium were found in the lung, liver and kidney |  |
| Oc1cccc2ccc(CNC3CCCCC3NCc3ccc4cccc(O)c4n3)nc12 (stereo not drawn) [H2CHXhox] | 19.98 | 2850 ± 380 M^−1 s^−1 | 140 ± 5 M^−1 s^−1 |  |  |  |  | pKa1 [5]: 10.95(9); pKa2 [5]: 10.18(2); pKa3 [5]: 8.72(7); pKa4 [5]: 5.37(2) |
| O=C([O-])c1cccc(CNCCNCc2cccc(C(=O)[O-])n2)n1.[O]=[U+2]=[O] [[UO2(dedpa)]] |  |  |  |  | minimal uptake in the bone | rapidly cleared from the blood | low but detectable values of uranium were found in the lung, liver and kidney |  |
| O.O.O.O.O.O.O=[N+]([O-])O.O=[N+]([O-])O.[O]=[U]=[O] [UO2(NO3)2·6H2O] |  |  |  |  |  |  |  | original uranium remaining in solution with HAP ([7]; after 12 h): 10%; uranium remaining in solution with HAP ([7]; by 120 h): undetectable |
